Source: PubChem (several laboratories)
In the library only some 11% were active in any assay of this set; here they are far more common.
Diaphorase inh – diaphorase inhibition or chemical oxidation counter-screen; diaphorase resazurin-to-resorufin fluorescence, NADH, 16 min; bacterial (C. kluyveri) enzyme, not human; inhibition, % at 20 µM; 190,000 compounds, 0.69% hits;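 active = primary screen inhibition at 20 µM above a set limit, cut at about 50% in these data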;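 note: plate controls were DMSO with full reaction for no effect and wells lacking NADH for full effect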
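Test system: bacterial diaphorase enzyme (C. kluyveri); Quantity: 0.14 U/mL diaphorase, enzyme working solution; Times: reaction incubation of 16 min at room temperature; Measured by: fluorescence of resorufin formed from resazurin, Ex 544/Em 590 nm; Benchmarks: positive control minus NADH, DMSO neutral control.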
L major viab – inhibitors of Leishmania major promastigote growth; Leishmania major promastigotes, resazurin fluorescence viability; inhibition, % at 10 µM; 200,000 compounds, 9% hits;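 note: promastigotes grown with compound for 44 hours at 28 °C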
Diaph act CS – activates diaphorase or chemically reduces, flagging diaphorase assay artifacts. Diaphorase/resazurin coupled assay, resorufin fluorescence, 16 min; active compounds read high; 1 = vehicle wells, 0 = NADH-free wells. activation factor at 20 µM. 190,000 compounds, 0.005% hits;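 active = diaphorase activity raised at least twofold by the compound at 20 µM; inactive = activation factor below 2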
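System – purified diaphorase enzyme from Clostridium kluyveri · Input – enzyme 0.07 U/mL final · Also added – final NADH 0.114 mM, resazurin 0.1 mM · Measured by – fluorescence of resorufin, 544 nm excitation, 590 nm emission · Timing – 16 min enzyme reaction, ambient temperature · Measure – resorufin increase flagging diaphorase activators or reducers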
WT yeast gro inh – growth inhibition of WT yeast, mitochondrial fusion screen | mitochondrial fusion phenotypic screen, WT strain | inhibition, % at 10 µM | 190,000 compounds, 2.1% hits | AID 1362; in the data active = inhibition above about 58%; tested in S. cerevisiae
G6PDH counter – L. mesenteroides G6PDH inhibition counter-screen | inhibition, % at 5 µM | AID 1020 | Purified L. mesenteroides G6PDH, diaphorase/resazurin coupled fluorescence, 45 min | 200,000 compounds, 0.12% hits
Lmaj promast 1uM – inhibitors of Leishmania major promastigote growth, repeat at 1 uM; shares compounds with L major viab; L. major promastigote growth, resazurin fluorescence, 48 h; inhibition, % at 1 µM; 1,100 compounds, 13% hits; AID 1258;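 active = inhibition above about 50% in both repeat tests, limit read from the data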
* hit, by the source's call. Cut-off read from the data, not from the text of the source, unless noted: active = inhibition above about 50%; inactive = the rest.

How did Cc1cc(C)c(C)c(S(=O)(=O)N2CCN(CC(=O)Nc3ccc([N+](=O)[O-])cc3)CC2)c1C do in these assays?
Diaphorase inh: 13; L major viab: -5; Diaph act CS: 0.9; WT yeast gro inh: -10; G6PDH counter: 8

What do the screens show for `Cc1ccc(C(O)(COC(=O)C(C)C)COC(=O)C(C)C)c(O)c1`?
Diaphorase inh: -12; L major viab: 60*; Diaph act CS: 1.1; WT yeast gro inh: 0; G6PDH counter: 5; Lmaj promast 1uM: -10

What do the screens show for `COc1ccc(NC(=O)c2sccc2SCc2cccc(C(F)(F)F)c2)cc1`?
Diaphorase inh: 16; L major viab: 100*; Diaph act CS: 0.8; WT yeast gro inh: 7; G6PDH counter: -16; Lmaj promast 1uM: -4

How did Fc1cccc(NC(=S)NCc2ccc(Cl)cc2)c1 do in these assays?
Diaphorase inh: 17; L major viab: 70*; Diaph act CS: 0.8; WT yeast gro inh: 54; G6PDH counter: 5; Lmaj promast 1uM: 6

What do the screens show for `O=C(CNc1cc(S(=O)(=O)N2CCCC2)ccc1OCC(F)(F)F)Nc1ccc(SC(F)F)cc1`?
Diaphorase inh: 14; L major viab: 1; Diaph act CS: 0.9; WT yeast gro inh: -2; G6PDH counter: 21

How did Cc1ccc(C)c(N2CCN(C(=O)c3ccc(CSc4nc5ccncc5[nH]4)cc3)CC2)c1 do in these assays?
Diaphorase inh: 30; L major viab: 89*; Diaph act CS: 0.7; WT yeast gro inh: 1; G6PDH counter: 8; Lmaj promast 1uM: inconclusive

Results for Cc1cc(C(=O)OCC(=O)c2cccc([N+](=O)[O-])c2)c2ccccc2n1 ?
Diaphorase inh: 12; L major viab: -10; Diaph act CS: 0.9; WT yeast gro inh: 0; G6PDH counter: -4

What do the screens show for `Cn1cccc1Cc1nnc(SCC(=O)Nc2ccc(F)cc2)n1CCc1ccccc1`?
Diaphorase inh: 21; L major viab: 56*; Diaph act CS: 0.8; WT yeast gro inh: -8; G6PDH counter: -34; Lmaj promast 1uM: -9

Results for O=[N+]([O-])c1cc([N+](=O)[O-])c2n[nH]c(-c3ccccc3)c2c1 ?
Diaphorase inh: 1; L major viab: 98*; Diaph act CS: 1; WT yeast gro inh: 1; G6PDH counter: 1; Lmaj promast 1uM: 53*

What do the screens show for `CCC(C(=O)NNC(=O)c1cnccn1)c1ccccc1` (centres undefined)?
Diaphorase inh: 11; L major viab: -2; Diaph act CS: 0.9; WT yeast gro inh: -4; G6PDH counter: 0

Results for COc1cc2c3nnc(-c4ccc(F)cc4)c-3cn(Cc3ccc(F)cc3)c2cc1OC ?
Diaphorase inh: -37; L major viab: 97*; Diaph act CS: 1.4; WT yeast gro inh: 4; G6PDH counter: 3; Lmaj promast 1uM: -17

How did Cc1ccc(C(=O)C(C(=O)/C=C/c2ccccc2)=C2SCCCS2)cc1 do in these assays?
Diaphorase inh: 8; L major viab: 100*; Diaph act CS: 0.9; WT yeast gro inh: 21; G6PDH counter: 3; Lmaj promast 1uM: 20

Results for O=C(Nc1ccc(Cl)cc1)Nc1ccc2c(c1)N1CCN=C1S2 ?
Diaphorase inh: -21; L major viab: 100*; Diaph act CS: 1.2; WT yeast gro inh: 7; G6PDH counter: 2; Lmaj promast 1uM: 1

What do the screens show for `Cc1nc(C(=O)Nc2ccc(F)cc2)nn1-c1ccc([N+](=O)[O-])cc1`?
Diaphorase inh: 20; L major viab: 7; Diaph act CS: 0.8; WT yeast gro inh: 21; G6PDH counter: -23

What do the screens show for `O=C(/C=C1\NC2(CCCC2)Cc2ccccc21)N1CCOCC1`?
Diaphorase inh: 16; L major viab: 88*; Diaph act CS: 0.8; WT yeast gro inh: 8; G6PDH counter: 8; Lmaj promast 1uM: -2

What do the screens show for `Cc1nn(-c2cccc(C(F)(F)F)c2)c(Cl)c1/C=N/Nc1cccc(C(=O)O)c1`?
Diaphorase inh: 30; L major viab: 90*; Diaph act CS: 0.7; WT yeast gro inh: 55; G6PDH counter: 2; Lmaj promast 1uM: -8

How did COC(=O)c1ccc(OCC(=O)c2cccc(OC)c2)cc1 do in these assays?
Diaphorase inh: 2; L major viab: -8; Diaph act CS: 1; WT yeast gro inh: -14; G6PDH counter: -1

What do the screens show for `Cc1ccccc1-n1ncc2c([N+](=O)[O-])cc([N+](=O)[O-])cc21`?
Diaphorase inh: 23; L major viab: 100*; Diaph act CS: 0.8; WT yeast gro inh: 3; G6PDH counter: 2; Lmaj promast 1uM: 98*

How did Cc1nc2ccc(Cl)cc2c(-c2ccccc2F)c1CC(=O)O do in these assays?
Diaphorase inh: 2; L major viab: 62*; Diaph act CS: 1; WT yeast gro inh: -8; G6PDH counter: 8; Lmaj promast 1uM: -13

How did C[C@H]1CC[C@H]2C(=O)N3[C@H](c4ccccc4Br)[C@@H](C)CC[C@H]3C(=O)N2[C@@H]1c1ccccc1Br do in these assays?
Diaphorase inh: 23; L major viab: 100*; Diaph act CS: 0.8; WT yeast gro inh: 70*; G6PDH counter: 21; Lmaj promast 1uM: 16

How did Cc1ccc(S(=O)(=O)c2c(C)nn(-c3ccccc3)c2OC(=O)c2ccc(Br)o2)cc1 do in these assays?
Diaphorase inh: 18; L major viab: 53*; Diaph act CS: 0.8; WT yeast gro inh: -8; G6PDH counter: 7; Lmaj promast 1uM: -21

Results for CN1CCN(S(=O)(=O)c2ccc(NC(=S)NC(=O)c3ccc(Cl)cc3)cc2)CC1 ?
Diaphorase inh: 18; L major viab: 85*; Diaph act CS: 0.8; WT yeast gro inh: 22; G6PDH counter: -2; Lmaj promast 1uM: -8

How did O=C(CSc1n[nH]c(-c2cccs2)n1)N1CCCc2ccccc21 do in these assays?
Diaphorase inh: 10; L major viab: 0; Diaph act CS: 0.9; WT yeast gro inh: 5; G6PDH counter: 3

What do the screens show for `CCc1ccc(NC(=O)CSc2nc3cc(C(=O)OC)ccc3c(=O)n2Cc2ccco2)cc1`?
Diaphorase inh: 4; L major viab: 4; Diaph act CS: 1; WT yeast gro inh: -14; G6PDH counter: 4

What do the screens show for `CCN1C(=O)NC2=C(C(=O)c3ccccc32)C1c1ccccc1F` (centres undefined)?
Diaphorase inh: 5; L major viab: 100*; Diaph act CS: 1; WT yeast gro inh: 11; G6PDH counter: 4; Lmaj promast 1uM: 29

What do the screens show for `COc1cc(-c2n[nH]c(=S)n2-c2cc(C(F)(F)F)ccc2Cl)cc(OC)c1OC`?
Diaphorase inh: 18; L major viab: 1; Diaph act CS: 0.8; WT yeast gro inh: 8; G6PDH counter: 4

How did CC(=O)NS(=O)(=O)c1ccc(NC(=O)C(Sc2ccccc2)c2ccccc2)cc1 (centres undefined) do in these assays?
Diaphorase inh: 16; L major viab: -12; Diaph act CS: 0.8; WT yeast gro inh: -4; G6PDH counter: -9
